This is an account of results in ChEMBL document CHEMBL3576758, “Creation of Customized Bioactivity within a 14-Membered Macrolide Scaffold: Design, Synthesis, and Biological Evaluation Using a Family-18 Chitinase” (J Med Chem, 2015).

As usually defined, the IC50 is the concentration needed to halve the response being measured. What is called MIC is the least concentration at which growth counts as inhibited.

The target in test [1] is T1, Chitinase B (Serratia marcescens, UniProt P11797).
T1 sequence (P11797 whole entry): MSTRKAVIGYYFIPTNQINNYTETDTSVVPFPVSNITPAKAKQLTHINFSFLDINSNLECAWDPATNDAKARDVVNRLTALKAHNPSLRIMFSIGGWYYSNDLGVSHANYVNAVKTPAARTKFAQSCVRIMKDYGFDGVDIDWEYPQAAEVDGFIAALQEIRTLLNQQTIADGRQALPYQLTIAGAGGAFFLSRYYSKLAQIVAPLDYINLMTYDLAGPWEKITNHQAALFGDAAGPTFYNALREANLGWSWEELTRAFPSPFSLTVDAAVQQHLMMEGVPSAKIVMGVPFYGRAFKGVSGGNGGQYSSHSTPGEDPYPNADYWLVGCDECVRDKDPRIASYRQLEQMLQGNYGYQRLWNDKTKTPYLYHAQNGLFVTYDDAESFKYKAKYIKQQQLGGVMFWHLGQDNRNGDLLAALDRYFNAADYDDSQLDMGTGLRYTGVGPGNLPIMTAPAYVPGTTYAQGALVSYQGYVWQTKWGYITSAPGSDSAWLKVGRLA
As to the kind of experiment: Inhibition of Serratia marcescens chitinase ChiB assessed as reduction in chitinolytic activity using 4MU-(GlcNAc)2 substrate by fluorescence based assay. Summed up: (§1)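 Crude SmChiB: supernatant of sonicated E. coli DH5α carrying pMCB7, grown 24 h at 37 °C in LB with ampicillin and 0.5 mM IPTG, then diluted ×40. Enzyme and inhibitors (in MeOH) were mixed in 0.1 M phosphate, pH 7.0, at 37 °C, and 80 μM 4MU(GlcNAc)2 solution was added. Fluorescence (ex 355/em 460 nm) was read every 60 s, with rates corrected for inhibitor quenching. IC50 was taken from sigmoidal dose–response fits.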

For test [2], the system named is Staphylococcus aureus. As to the kind of experiment: Antibacterial activity against methicillin-sensitive Staphylococcus aureus FDA209P by antimicrobial disk and dilution susceptibility test. Format: functional.
Test [3] has as its system Staphylococcus aureus. As to the kind of experiment: Antibacterial activity against methicillin-sensitive Staphylococcus aureus Smith by antimicrobial disk and dilution susceptibility test. Format: functional.
Test [4] concerns Staphylococcus epidermidis. As to the kind of experiment: Antibacterial activity against Staphylococcus epidermidis KUB795 by antimicrobial disk and dilution susceptibility test. Format: functional.
Test [5] concerns Micrococcus luteus. As to the kind of experiment: Antibacterial activity against Micrococcus luteus ATCC 9341 by antimicrobial disk and dilution susceptibility test. It counts as functional.
Test [6] deals with Enterococcus faecalis. As to the kind of experiment: Antibacterial activity against Enterococcus faecalis ATCC 29212 by antimicrobial disk and dilution susceptibility test. It counts as functional.
Test [7] has as its system Escherichia coli. As to the kind of experiment: Antibacterial activity against Escherichia coli NIHJ JC-2 by antimicrobial disk and dilution susceptibility test. Format: functional.
Test [8] relates to Citrobacter freundii. As to the kind of experiment: Antibacterial activity against Citrobacter freundii ATCC 8090 by antimicrobial disk and dilution susceptibility test. Format: functional.
Test [9] has as its system Klebsiella pneumoniae. As to the kind of experiment: Antibacterial activity against Klebsiella pneumoniae NCTC 9632 by antimicrobial disk and dilution susceptibility test. Format: functional.
The subject of test [10] is Proteus mirabilis. As to the kind of experiment: Antibacterial activity against Proteus mirabilis IFO3849 by antimicrobial disk and dilution susceptibility test. Format: functional.
The subject of test [11] is Proteus vulgaris. As to the kind of experiment: Antibacterial activity against Proteus vulgaris OX-19 by antimicrobial disk and dilution susceptibility test. It counts as functional.
Test [12] has as its system Morganella morganii. As to the kind of experiment: Antibacterial activity against Morganella morganii IID Kono by antimicrobial disk and dilution susceptibility test. It counts as functional.
The subject of test [13] is Serratia marcescens. As to the kind of experiment: Antibacterial activity against Serratia marcescens IFO12648 by antimicrobial disk and dilution susceptibility test. Format: functional.
The subject of test [14] is Enterobacter cloacae. As to the kind of experiment: Antibacterial activity against Enterobacter cloacae IFO13535 by antimicrobial disk and dilution susceptibility test. It counts as functional.
Test [15] relates to Klebsiella aerogenes. As to the kind of experiment: Antibacterial activity against Enterobacter aerogenes NCTC 10006 by antimicrobial disk and dilution susceptibility test. Format: functional.
The subject of test [16] is Pseudomonas aeruginosa. As to the kind of experiment: Antibacterial activity against Pseudomonas aeruginosa 46001 by antimicrobial disk and dilution susceptibility test. Format: functional.
For test [17], the system named is Pseudomonas aeruginosa. As to the kind of experiment: Antibacterial activity against Pseudomonas aeruginosa E-2 by antimicrobial disk and dilution susceptibility test. It counts as functional.
Test [18] has as its system Acinetobacter calcoaceticus. As to the kind of experiment: Antibacterial activity against Acinetobacter calcoaceticus IFO12552 by antimicrobial disk and dilution susceptibility test. Format: functional.
Test [19] concerns the target T1, Chitinase B. As to the kind of experiment: Inhibition of Serratia marcescens chitinase ChiB. Summed up: as §1

In the case of `CC[C@H]1OC(=O)[C@H](C)[C@@H](O)[C@H](C)[C@@H](O)[C@](C)(O)C[C@@H](C)/C(=N\OCc2cn(CCNC(=N)NC(=O)NC)nn2)[C@H](C)[C@@H](O)[C@]1(C)O`, the concentration for half-maximal inhibition (IC50) in [1] was found to be 24.1 µM.
For `CC[C@H]1OC(=O)[C@H](C)[C@@H](O)[C@H](C)[C@@H](OCc2cn(CCNC(=N)NC(=O)NC)nn2)[C@](C)(O)C[C@@H](C)[C@@H]2OC(C)(C)O[C@H]([C@H]2C)[C@]1(C)O`, in test [1], the concentration for half-maximal inhibition (IC50) came to 11.9 µM.
With `C#CCO[C@@H]1[C@@H](C)[C@H](OC(=O)NCCCCNC(=N)NC(=O)NC)[C@@H](C)C(=O)O[C@H](CC)[C@@](C)(O)[C@@H]2OC(C)(C)O[C@H]([C@@H]2C)[C@H](C)C[C@@]1(C)O`, the IC50 in test [1] is 0.217 µM.
Take `CC[C@H]1OC(=O)[C@H](C)[C@@H](OCc2cn(CCNC(=N)NC(=O)NC)nn2)[C@H](C)[C@@H](O)[C@](C)(O)C[C@@H](C)[C@@H]2OC(C)(C)O[C@H]([C@H]2C)[C@]1(C)O`: the IC50 in [1] is 3.3 µM.
On the same count and under the same terms, for `CC[C@H]1OC(=O)[C@H](C)[C@@H](O)[C@H](C)[C@@H](O)[C@](C)(O)C[C@@H](C)[C@@H]2OC(C)(C)O[C@H]([C@H]2C)[C@]1(C)O` the value was > 300 µM; for `CNC(=O)NC(=N)NCCN=[N+]=[N-]`, 7 µM.
For `CNC(=O)NC(=N)n1cccn1`, in [1], the IC50 is > 300 µM.
`C#CCO[C@@H]1[C@@H](C)[C@H](O)[C@@H](C)C(=O)O[C@H](CC)[C@@](C)(O)[C@@H]2OC(C)(C)O[C@H]([C@@H]2C)[C@H](C)C[C@@]1(C)O`: in test [1], the half-maximal inhibitory concentration (IC50) is > 300 µM.
On to `C#CCO[C@@H]1[C@@H](C)[C@H](OC(=O)NCCCNC(=N)NC(=O)NC)[C@@H](C)C(=O)O[C@H](CC)[C@@](C)(O)[C@@H]2OC(C)(C)O[C@H]([C@@H]2C)[C@H](C)C[C@@]1(C)O`, for which the IC50 in [1] was found to be 0.036 µM. Moreover, the minimal inhibitory concentration (MIC) in test [2], in [3], in [4], in test [5], in [6] and in [7] was > 64 µg/mL in each case. In addition, the minimum inhibitory concentration (MIC) in test [8], in [9], in test [10], in [11], in test [12] and in test [13] was > 64 µg/mL throughout. Besides, the MIC in [14], in test [15], in test [16], in [17] and in test [18] was > 64 µg/mL throughout.
On to `CC(=O)N[C@H]1[C@H](O[C@H]2[C@@H](O)[C@@H](NC(C)=O)[C@H](O[C@H]3[C@H](O)[C@H]4N=C(N(C)C)O[C@H]4[C@@H]3CO)O[C@@H]2CO)O[C@H](CO)[C@@H](O)[C@H]1O` [ALLOSAMIDIN], for which the IC50 in test [1] amounted to 0.09 µM.
Regarding `CC(=O)NC(=N)NCCC[C@@H]1NC(=O)[C@H](CCCC(=O)O)NC(=O)[C@H](Cc2c[nH]cn2)N2C(=O)[C@H](C[C@H]2O)NC(=O)[C@H]2CCCN2C1=O` [ARGADIN], the 50% inhibitory concentration (IC50) in test [19] was determined as 0.033 µM.
Turning to `CC[C@H]1OC(=O)[C@H](C)[C@@H](O[C@H]2C[C@@](C)(OC)[C@@H](O)[C@H](C)O2)[C@H](C)[C@@H](O[C@@H]2O[C@H](C)C[C@H](N(C)C)[C@H]2O)[C@](C)(O)C[C@@H](C)C(=O)[C@H](C)[C@@H](O)[C@]1(C)O` [ERYTHROMYCIN], the IC50 in [1] was > 300 µM.
